Measured values as given in ChEMBL document CHEMBL1152462, “Betulinic acid derivatives that target gp120 and inhibit multiple genetic subtypes of human immunodeficiency virus type 1” (Antimicrob Agents Chemother, 2008).
The source made the active and inactive calls. The calls are words filed in the database; no cut-off is given here.

Experiments:
[1] = biological target: Envelope glycoprotein gp160 (Human immunodeficiency virus type 1 group M subtype B (isolate YU-2)(HIV-1)) (UniProt P35961); experiment: Inhibition of HIV1 (isolate YU2) envelope glycoprotein 120-mediated membrane fusion between virus-transfected african green monkey COS cells and human TZM-bl cells by luciferase-based cell-cell fusion assay in presence of IC9564; settings: Human immunodeficiency virus type 1 (isolate YU2)
Sequence of Envelope glycoprotein gp160 (Human immunodeficiency virus type 1 group M subtype B (isolate YU-2)(HIV-1)) (P35961 whole entry, the tested form may be a part): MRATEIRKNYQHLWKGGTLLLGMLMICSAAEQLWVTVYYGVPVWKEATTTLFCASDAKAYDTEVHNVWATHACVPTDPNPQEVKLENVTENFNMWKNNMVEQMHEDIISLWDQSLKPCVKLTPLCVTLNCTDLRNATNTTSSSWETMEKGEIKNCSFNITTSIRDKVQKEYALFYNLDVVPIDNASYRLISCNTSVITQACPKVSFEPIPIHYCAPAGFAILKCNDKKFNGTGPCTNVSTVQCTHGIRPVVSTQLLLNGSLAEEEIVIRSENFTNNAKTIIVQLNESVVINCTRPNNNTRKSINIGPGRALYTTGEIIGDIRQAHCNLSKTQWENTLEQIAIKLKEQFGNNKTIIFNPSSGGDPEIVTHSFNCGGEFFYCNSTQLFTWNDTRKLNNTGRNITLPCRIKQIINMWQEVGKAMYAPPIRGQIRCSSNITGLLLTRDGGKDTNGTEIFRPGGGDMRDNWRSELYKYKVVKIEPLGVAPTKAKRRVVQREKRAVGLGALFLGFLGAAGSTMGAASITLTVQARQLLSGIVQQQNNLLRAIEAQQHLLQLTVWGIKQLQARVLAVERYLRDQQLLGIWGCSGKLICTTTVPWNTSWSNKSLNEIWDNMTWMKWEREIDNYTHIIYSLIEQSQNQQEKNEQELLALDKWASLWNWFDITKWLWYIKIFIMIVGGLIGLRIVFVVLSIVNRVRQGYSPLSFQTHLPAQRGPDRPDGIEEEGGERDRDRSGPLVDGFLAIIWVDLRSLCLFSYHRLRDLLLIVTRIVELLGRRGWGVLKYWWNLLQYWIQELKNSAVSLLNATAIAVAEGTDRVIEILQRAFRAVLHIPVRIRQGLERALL

[2] = Cytotoxicity against human TZM-bl cells after 2 days by trypan blue exclusion assay; format: cell-based; settings: 48 h
[3] = test system: Human immunodeficiency virus 1; experiment: Antiviral activity against HIV1 HXB2 infected in human TZM-b1 cells assessed as inhibition of viral infection after 2 days postinfection by luciferase reporter gene assay; format: functional, organism-based; settings: Human immunodeficiency virus 1, HXB2, TZM-b1, 48 h
Outline: (§1)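 Single-round infection of TZM-bl cells with 200 TCID50 of virus in the presence of varying compound concentrations, top concentration 15 µM. After 2 days, medium was removed and Bright-Glo reagent added to read luminescence. IC50 is the concentration giving 50% reduction in luciferase RLU relative to virus-control wells.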

[4] = test system: Human immunodeficiency virus 1; experiment: Antiviral activity against HIV1 Q769.d22 infected in human TZM-b1 cells assessed as inhibition of viral infection after 2 days postinfection by luciferase reporter gene assay; format: functional, organism-based; settings: Human immunodeficiency virus 1, Q769.d22, TZM-b1, 48 h; outline: as §1
[5] = test system: Human immunodeficiency virus 1; experiment: Antiviral activity against HIV1 Q842.d12 infected in human TZM-b1 cells assessed as inhibition of viral infection after 2 days postinfection by luciferase reporter gene assay; format: functional, organism-based; settings: Human immunodeficiency virus 1, Q842.d12, TZM-b1, 48 h; outline: as §1
[6] = test system: Human immunodeficiency virus 1; experiment: Antiviral activity against HIV1 5768.4 infected in human TZM-b1 cells assessed as inhibition of viral infection after 2 days postinfection by luciferase reporter gene assay; format: functional, organism-based; settings: Human immunodeficiency virus 1, 5768.4, TZM-b1, 48 h; outline: as §1
[7] = test system: Human immunodeficiency virus 1; experiment: Antiviral activity against HIV1 ZM214M.PL15 infected in human TZM-b1 cells assessed as inhibition of viral infection after 2 days postinfection by luciferase reporter gene assay; format: functional, organism-based; settings: Human immunodeficiency virus 1, ZM214M.PL15, TZM-b1, 48 h; outline: as §1
[8] = test system: Human immunodeficiency virus 1; experiment: Antiviral activity against HIV1 RHPA4259.7 infected in human TZM-b1 cells assessed as inhibition of viral infection after 2 days postinfection by luciferase reporter gene assay; format: functional, organism-based; settings: Human immunodeficiency virus 1, RHPA4259.7, TZM-b1, 48 h; outline: as §1
[9] = test system: Human immunodeficiency virus 1; experiment: Antiviral activity against HIV1 SS1196.1 infected in human TZM-b1 cells assessed as inhibition of viral infection after 2 days postinfection by luciferase reporter gene assay; format: functional, organism-based; settings: Human immunodeficiency virus 1, SS1196.1, TZM-b1, 48 h; outline: as §1
[10] = test system: Human immunodeficiency virus 1; experiment: Antiviral activity against HIV1 REJO4541.67 infected in human TZM-b1 cells assessed as inhibition of viral infection after 2 days postinfection by luciferase reporter gene assay; format: functional, organism-based; settings: Human immunodeficiency virus 1, REJO4541.67, TZM-b1, 48 h; outline: as §1
[11] = test system: Human immunodeficiency virus 1; experiment: Antiviral activity against HIV1 Du151.2 infected in human TZM-b1 cells assessed as inhibition of viral infection after 2 days postinfection by luciferase reporter gene assay; format: functional, organism-based; settings: Human immunodeficiency virus 1, Du151.2, TZM-b1, 48 h; outline: as §1
[12] = test system: Human immunodeficiency virus 1; experiment: Antiviral activity against HIV1 ZM197M.PB7 infected in human TZM-b1 cells assessed as inhibition of viral infection after 2 days postinfection by luciferase reporter gene assay; format: functional, organism-based; settings: Human immunodeficiency virus 1, ZM197M.PB7, TZM-b1, 48 h; outline: as §1
[13] = test system: Human immunodeficiency virus 1; experiment: Antiviral activity against HIV1 NL4-3 infected in human TZM-b1 cells assessed as inhibition of viral infection after 2 days postinfection by luciferase reporter gene assay; format: functional, organism-based; settings: Human immunodeficiency virus 1, NL4-3, TZM-b1, 48 h; outline: as §1
[14] = Cytotoxicity against human TZM-bl cells at 15 uM after 2 days by trypan blue exclusion assay; format: cell-based; settings: 48 h
[15] = test system: Human immunodeficiency virus 1; experiment: Antiviral activity against HIV1 ZM109F.PB4 infected in human TZM-b1 cells assessed as inhibition of viral infection after 2 days postinfection by luciferase reporter gene assay; format: functional, organism-based; settings: Human immunodeficiency virus 1, ZM109F.PB4, TZM-b1, 48 h; outline: as §1
[16] = test system: Human immunodeficiency virus 1; experiment: Antiviral activity against HIV1 6535.3 infected in human TZM-b1 cells assessed as inhibition of viral infection after 2 days postinfection by luciferase reporter gene assay; format: functional, organism-based; settings: Human immunodeficiency virus 1, 6535.3, TZM-b1, 48 h; outline: as §1
[17] = test system: Human immunodeficiency virus 1; experiment: Antiviral activity against HIV1 CAP.2.00.G3 infected in human TZM-b1 cells assessed as inhibition of viral infection after 2 days postinfection by luciferase reporter gene assay; format: functional, organism-based; settings: Human immunodeficiency virus 1, CAP.2.00.G3, TZM-b1, 48 h; outline: as §1
[18] = test system: Human immunodeficiency virus 1; experiment: Antiviral activity against HIV1 WITO4160.33 infected in human TZM-b1 cells assessed as inhibition of viral infection after 2 days postinfection by luciferase reporter gene assay; format: functional, organism-based; settings: Human immunodeficiency virus 1, WITO4160.33, TZM-b1, 48 h; outline: as §1
[19] = test system: Human immunodeficiency virus 1; experiment: Antiviral activity against HIV1 Q23.71 infected in human TZM-b1 cells assessed as inhibition of viral infection after 2 days postinfection by luciferase reporter gene assay; format: functional, organism-based; settings: Human immunodeficiency virus 1, Q23.71, TZM-b1, 48 h; outline: as §1
[20] = test system: Human immunodeficiency virus 1; experiment: Antiviral activity against HIV1 Du422.1 infected in human TZM-b1 cells assessed as inhibition of viral infection after 2 days postinfection by luciferase reporter gene assay; format: functional, organism-based; settings: Human immunodeficiency virus 1, Du422.1, TZM-b1, 48 h; outline: as §1
[21] = test system: Human immunodeficiency virus 1; experiment: Antiviral activity against HIV1 Du123.6 infected in human TZM-b1 cells assessed as inhibition of viral infection after 2 days postinfection by luciferase reporter gene assay; format: functional, organism-based; settings: Human immunodeficiency virus 1, Du123.6, TZM-b1, 48 h; outline: as §1
[22] = test system: Human immunodeficiency virus 1; experiment: Antiviral activity against HIV1 ZM55F.PB28a infected in human TZM-b1 cells assessed as inhibition of viral infection after 2 days postinfection by luciferase reporter gene assay; format: functional, organism-based; settings: Human immunodeficiency virus 1, ZM55F.PB28a, TZM-b1, 48 h; outline: as §1
[23] = test system: Human immunodeficiency virus 1; experiment: Antiviral activity against HIV1 CAP244.2.00.D3 infected in human TZM-b1 cells assessed as inhibition of viral infection after 2 days postinfection by luciferase reporter gene assay; format: functional, organism-based; settings: Human immunodeficiency virus 1, CAP244.2.00.D3, TZM-b1, 48 h; outline: as §1
[24] = test system: Human immunodeficiency virus 1; experiment: Antiviral activity against HIV1 QH0515.1 infected in human TZM-b1 cells assessed as inhibition of viral infection after 2 days postinfection by luciferase reporter gene assay; format: functional, organism-based; settings: Human immunodeficiency virus 1, QH0515.1, TZM-b1, 48 h; outline: as §1
[25] = test system: Human immunodeficiency virus 1; experiment: Antiviral activity against HIV1 TRO.11 infected in human TZM-b1 cells assessed as inhibition of viral infection after 2 days postinfection by luciferase reporter gene assay; format: functional, organism-based; settings: Human immunodeficiency virus 1, TRO.11, TZM-b1, 48 h; outline: as §1
[26] = test system: Human immunodeficiency virus 1; experiment: Antiviral activity against HIV1 Q461.e2 infected in human TZM-b1 cells assessed as inhibition of viral infection after 2 days postinfection by luciferase reporter gene assay; format: functional, organism-based; settings: Human immunodeficiency virus 1, Q461.e2, TZM-b1, 48 h; outline: as §1
[27] = test system: Human immunodeficiency virus 1; experiment: Antiviral activity against HIV1 Q168.a2 infected in human TZM-b1 cells assessed as inhibition of viral infection after 2 days postinfection by luciferase reporter gene assay; format: functional, organism-based; settings: Human immunodeficiency virus 1, Q168.a2, TZM-b1, 48 h; outline: as §1
[28] = test system: Human immunodeficiency virus 1; experiment: Antiviral activity against HIV1 Q259.d2.17 infected in human TZM-b1 cells assessed as inhibition of viral infection after 2 days postinfection by luciferase reporter gene assay; format: functional, organism-based; settings: Human immunodeficiency virus 1, Q259.d2.17, TZM-b1, 48 h; outline: as §1
[29] = test system: Human immunodeficiency virus 1; experiment: Inhibition of V3-speciifc monoclonal antibody 447-52 binding to HIV1 Ba-L gp120 by ELISA-based competitive binding assay
[30] = test system: Human immunodeficiency virus 1; experiment: Inhibition of V3-speciifc monoclonal antibody 39F binding to HIV1 3B gp120 by ELISA-based competitive binding assay
[31] = test system: Human immunodeficiency virus 1; experiment: Inhibition of V3-speciifc monoclonal antibody 447-52D binding to HIV1 3B gp120 by ELISA-based competitive binding assay
[32] = test system: HOS; experiment: Inhibition of HIV1 Ba-L gp120/CD4 complex binding to CCR5 expressing HOS cells at 5 µg/ml after 1 hr by competitive binding assay; settings: Human immunodeficiency virus 1
[33] = test system: HOS; experiment: Inhibition of HIV1 3B gp120/CD4 complex binding to CCR5 expressing HOS cells at […] after 1 hr by competitive binding assay; format: cell-based; settings: Human immunodeficiency virus 1
Outline: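 HOS.CCR5 cells were plated on poly-D-lysine and held overnight at 37°C. Soluble CD4 (4.5 nM) was premixed 1:1 with gp120 (Ba-L or IIIB) for 15 min at room temperature. The complex was added to cells with compound at 5 µg/ml for 1 h at 37°C. Bound gp120 was detected with FITC anti-gp120 (1 h), washed three times in PBS, and read by fluorescence at 490/520 nm.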

[34] = Ratio of inhibition of HIV1 […] envelope glycoprotein 120-mediated membrane fusion to inhibition of HIV1 (isolate YU2) envelope glycoprotein 120-mediated membrane fusion
[35] = test system: Human immunodeficiency virus 1; experiment: Inhibition of V3-speciifc monoclonal antibody […] binding to HIV1 Ba-L gp120 by ELISA-based competitive binding assay

Molecule | IC50 [2] | IC50 [4] | IC50 [5] | IC50 [6] | IC50 [7] | IC50 [8] | IC50 [9] | IC50 [10] | IC50 [11] | IC50 [12] | IC50 [13] | Activity [14] | IC50 [15] | IC50 [17] | IC50 [19] | IC50 [20] | IC50 [21] | IC50 [22] | IC50 [23] | IC50 [24] | further results
Cc1ccc(-c2ccc3c(c2)C=C(C(=O)Nc2ccc(C[N+](C)(C)C4CCOCC4)cc2)CCC3)cc1 |  |  |  |  |  |  |  |  |  |  |  |  |  |  |  |  |  |  |  |  | Activity [1]: 0.053 ng/mL
C=C(C)[C@@H]1CC[C@]2(C(=O)NCCCCCCCNC(C)=O)CC[C@]3(C)[C@H](CC[C@@H]4[C@@]5(C)CC[C@H](O)C(C)(C)[C@@H]5CC[C@]43C)[C@@H]12 | > 50000 nM | 3700 nM | 390 nM | 450 nM | 48 nM | 640 nM | 220 nM | 850 nM | 190 nM | 90 nM | 110 nM | Non-toxic | 400 nM | 140 nM | 450 nM | 170 nM | 80 nM | 340 nM | 400 nM | 1050 nM | IC50 [3]: 70 nM; IC50 [16]: 1030 nM; IC50 [18]: 140 nM; IC50 [25]: 790 nM; IC50 [26]: 380 nM; IC50 [27]: 310 nM; IC50 [28]: 280 nM
enfuvirtide | > 50000 nM | 2230 nM | 2450 nM | 1450 nM | 2670 nM | 760 nM | 1020 nM | 1110 nM | 450 nM | 2230 nM | 1910 nM | Non-toxic | 90 nM | 2230 nM | 910 nM | 560 nM | 330 nM | 710 nM | 1830 nM | 2230 nM | IC50 [25]: 1670 nM; IC50 [26]: 1740 nM; IC50 [27]: 780 nM; IC50 [28]: 1010 nM
C=C(C)[C@@H]1CC[C@]2(C(=O)NCCCCCCCC(=O)N[C@@H](CC(C)C)[C@H](O)CC(=O)O)CC[C@]3(C)[C@H](CC[C@@H]4[C@@]5(C)CC[C@H](O)C(C)(C)[C@@H]5CC[C@]43C)[C@@H]12 | > 50000 nM | 4070 nM | 810 nM | 670 nM | 70 nM | 820 nM | 210 nM | 1070 nM | 810 nM | 90 nM | 100 nM | Non-toxic | 810 nM | 80 nM | 1610 nM | 650 nM | 90 nM | 750 nM | 1210 nM | 1260 nM | IC50 [3]: 80 nM; inhibition [29]: Active; inhibition [30]: Dose-dependent effect; inhibition [31]: Dose-dependent effect; inhibition [32]: Active; inhibition [33]: Active; IC50 [16]: 7300 nM; Ratio [34]: 30; inhibition [35]: inactive; IC50 [18]: 390 nM; IC50 [25]: 750 nM; IC50 [26]: 310 nM; IC50 [27]: 620 nM; IC50 [28]: 250 nM
